According to ChEMBL document CHEMBL1255376, “Comparative surveillance study of telavancin activity against recently collected gram-positive clinical isolates from across the United States” (2008):
In brackets after ≈: the same amount, converted by molar mass.

Tests used:
Format in all cases: functional
[1] = test system: Enterococcus faecalis; assay: Antibacterial activity against vancomycin-resistant and teichoplanin-susceptible Enterococcus faecalis clinical isolate by broth microdilution method
Method in brief: (§1)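 MICs by CLSI broth microdilution in frozen trays pre-loaded with serial dilutions of each agent. Quality-control strains run in parallel: E. faecalis ATCC 29212 and ATCC 51299, S. aureus ATCC 29213, S. pneumoniae ATCC 49619. Comparator susceptibility categories follow CLSI breakpoints. Methicillin resistance in staphylococci assigned from the oxacillin MIC.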

[2] = test system: Staphylococcus aureus; assay: Antibacterial activity against vancomycin-, methicillin-resistant Staphylococcus aureus VRS1 by broth microdilution method
Method in brief: (§2)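 VISA and VRSA strains from the NARSA repository were tested separately from the surveillance isolates. MICs by CLSI broth microdilution in frozen trays with serial dilutions. Quality-control strains run in parallel. Susceptibility categories follow CLSI breakpoints, and methicillin resistance was assigned from the oxacillin MIC.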

[3] = test system: Staphylococcus capitis; assay: Antibacterial activity against daptomycin-nonsusceptible Staphylococcus capitis isolate 1285355 by broth microdilution method
Method in brief: (§3)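 MIC by CLSI broth microdilution in frozen microtiter trays holding serial dilutions of each agent, prepared from standard laboratory powders. E. faecalis ATCC 29212 and ATCC 51299, S. aureus ATCC 29213 and S. pneumoniae ATCC 49619 run in parallel as quality-control strains. Comparator susceptibility interpreted with CLSI breakpoints.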

[4] = test system: Staphylococcus capitis; assay: Antibacterial activity against methicillin-resistant coagulase-negative Staphylococcus capitis clinical isolate by broth microdilution method; method in brief: as §1
[5] = Antibacterial activity against Streptococcus sp. Group G clinical isolate by broth microdilution method; method in brief: as §3
[6] = test system: Staphylococcus cohnii; assay: Antibacterial activity against methicillin-susceptible coagulase-negative Staphylococcus cohnii clinical isolate by broth microdilution method; method in brief: as §1
[7] = test system: Streptococcus sanguinis; assay: Antibacterial activity against Streptococcus sanguinis clinical isolate by broth microdilution method; method in brief: as §3
[8] = test system: Enterococcus faecium; assay: Antibacterial activity against vancomycin- and teichoplanin-nonsusceptible Enterococcus faecium clinical isolate by broth microdilution method; method in brief: as §1
[9] = test system: Staphylococcus simulans; assay: Antibacterial activity against methicillin-susceptible coagulase-negative Staphylococcus simulans clinical isolate by broth microdilution method; method in brief: as §1
[10] = test system: Mammaliicoccus sciuri; assay: Antibacterial activity against methicillin-resistant coagulase-negative Staphylococcus sciuri clinical isolate by broth microdilution method; method in brief: as §1
[11] = test system: Streptococcus equinus; assay: Antibacterial activity against Streptococcus bovis clinical isolate by broth microdilution method; method in brief: as §3
[12] = test system: Staphylococcus saprophyticus; assay: Antibacterial activity against methicillin-resistant coagulase-negative Staphylococcus saprophyticus clinical isolate by broth microdilution method; method in brief: as §1
[13] = test system: Streptococcus pneumoniae; assay: Antibacterial activity against penicillin resistant Streptococcus pneumoniae clinical isolate by broth microdilution method; method in brief: as §1
[14] = test system: Staphylococcus aureus; assay: Antibacterial activity against methicillin-susceptible Staphylococcus aureus clinical isolate by broth microdilution method; method in brief: as §1
[15] = test system: Staphylococcus simulans; assay: Antibacterial activity against methicillin-resistant coagulase-negative Staphylococcus simulans clinical isolate by broth microdilution method; method in brief: as §1
[16] = test system: Streptococcus pyogenes; assay: Antibacterial activity against Streptococcus pyogenes clinical isolate by broth microdilution method; method in brief: as §3
[17] = test system: Staphylococcus haemolyticus; assay: Antibacterial activity against methicillin-susceptible coagulase-negative Staphylococcus haemolyticus clinical isolate by broth microdilution method; method in brief: as §1
[18] = test system: Streptococcus oralis; assay: Antibacterial activity against Streptococcus oralis clinical isolate by broth microdilution method; method in brief: as §3
[19] = test system: Staphylococcus; assay: Antibacterial activity against daptomycin-nonsusceptible coagulase-negative Staphylococcus isolate 1285835 by broth microdilution method; method in brief: as §3
[20] = test system: Staphylococcus xylosus; assay: Antibacterial activity against methicillin-susceptible coagulase-negative Staphylococcus xylosus clinical isolate by broth microdilution method; method in brief: as §1
[21] = test system: Staphylococcus cohnii; assay: Antibacterial activity against methicillin-resistant coagulase-negative Staphylococcus cohnii clinical isolate by broth microdilution method; method in brief: as §1
[22] = test system: Streptococcus agalactiae; assay: Antibacterial activity against Streptococcus agalactiae clinical isolate by broth microdilution method; method in brief: as §3
[23] = test system: Staphylococcus aureus; assay: Antibacterial activity against vancomycin-intermediate methicillin-resistant Staphylococcus aureus NRS17 by broth microdilution method; method in brief: as §2
[24] = test system: Staphylococcus warneri; assay: Antibacterial activity against methicillin-resistant coagulase-negative Staphylococcus warneri clinical isolate by broth microdilution method; method in brief: as §1
[25] = test system: Staphylococcus hominis; assay: Antibacterial activity against methicillin-susceptible coagulase-negative Staphylococcus hominis clinical isolate by broth microdilution method; method in brief: as §1
[26] = test system: Staphylococcus aureus; assay: Antibacterial activity against methicillin-resistant Staphylococcus aureus clinical isolate by broth microdilution method; method in brief: as §1
[27] = test system: Staphylococcus saprophyticus; assay: Antibacterial activity against methicillin-susceptible coagulase-negative Staphylococcus saprophyticus clinical isolate by broth microdilution method; method in brief: as §1
[28] = test system: Streptococcus pneumoniae; assay: Antibacterial activity against penicillin intermediate Streptococcus pneumoniae clinical isolate by broth microdilution method; method in brief: as §1
[29] = Antibacterial activity against Streptococcus sp. Group C clinical isolate by broth microdilution method; method in brief: as §3
[30] = test system: Streptococcus sp.; assay: Antibacterial activity against Streptococcus sp. Group F clinical isolate by broth microdilution method
Method in brief: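 MIC by CLSI broth microdilution in frozen microtiter trays holding serial dilutions of each agent, prepared from standard laboratory powders. Comparator susceptibility interpreted with CLSI breakpoints.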

[31] = test system: Staphylococcus; assay: Antibacterial activity against methicillin-susceptible coagulase-negative unspeciated Staphylococcus clinical isolate by broth microdilution method; method in brief: as §1
[32] = test system: Enterococcus faecalis; assay: Antibacterial activity against vancomycin-susceptible Enterococcus faecalis clinical isolate by broth microdilution method; method in brief: as §1
[33] = test system: Mammaliicoccus sciuri; assay: Antibacterial activity against methicillin-susceptible coagulase-negative Staphylococcus sciuri clinical isolate by broth microdilution method; method in brief: as §1
[34] = test system: Staphylococcus epidermidis; assay: Antibacterial activity against methicillin-resistant coagulase-negative Staphylococcus epidermidis clinical isolate by broth microdilution method; method in brief: as §1
[35] = test system: Staphylococcus warneri; assay: Antibacterial activity against methicillin-susceptible coagulase-negative Staphylococcus warneri clinical isolate by broth microdilution method; method in brief: as §1
[36] = test system: Enterococcus faecium; assay: Antibacterial activity against vancomycin-resistant and teichoplanin-susceptible Enterococcus faecium clinical isolate by broth microdilution method; method in brief: as §1
[37] = test system: Staphylococcus aureus; assay: Antibacterial activity against vancomycin-, methicillin-resistant Staphylococcus aureus VRS2 by broth microdilution method; method in brief: as §2
[38] = test system: Staphylococcus xylosus; assay: Antibacterial activity against methicillin-resistant coagulase-negative Staphylococcus xylosus clinical isolate by broth microdilution method; method in brief: as §1

SMILES: CCCCCCCCCCNCCN[C@@]1(C)C[C@H](O[C@H]2[C@H](Oc3c4cc5cc3Oc3ccc(cc3Cl)[C@@H](O)[C@@H](NC(=O)[C@@H](CC(C)C)NC)C(=O)N[C@@H](CC(N)=O)C(=O)N[C@H]5C(=O)N[C@H]3C(=O)N[C@H](C(=O)N[C@H](C(=O)O)c5cc(O)c(CNCP(=O)(O)O)c(O)c5-c5cc3ccc5O)[C@H](O)c3ccc(c(Cl)c3)O4)O[C@H](CO)[C@@H](O)[C@@H]2O)O[C@@H](C)[C@H]1O [TELAVANCIN]
- MIC [1]: 0.25 µg/mL (≈ 0.142 µM)
- MIC [2]: 4 µg/mL (≈ 2.28 µM)
- MIC [3]: 1 µg/mL (≈ 0.57 µM)
- MIC50 [4]: 0.25 µg/mL (≈ 0.142 µM)
- MIC90 [4]: 0.5 µg/mL (≈ 0.285 µM)
- MIC [5]: 0.03 µg/mL (≈ 0.0171 µM)
- MIC50 [5]: 0.03 µg/mL (≈ 0.0171 µM)
- MIC90 [5]: 0.06 µg/mL (≈ 0.0342 µM)
- MIC50 [6]: 0.25 µg/mL (≈ 0.142 µM)
- MIC90 [6]: 0.5 µg/mL (≈ 0.285 µM)
- MIC50 [7]: 0.03 µg/mL (≈ 0.0171 µM)
- MIC90 [7]: 0.12 µg/mL (≈ 0.0684 µM)
- MIC50 [8]: 4 µg/mL (≈ 2.28 µM)
- MIC90 [8]: 8 µg/mL (≈ 4.56 µM)
- MIC50 [9]: 0.25 µg/mL (≈ 0.142 µM)
- MIC90 [9]: 0.5 µg/mL (≈ 0.285 µM)
- MIC50 [10]: 0.25 µg/mL (≈ 0.142 µM)
- MIC90 [10]: 0.5 µg/mL (≈ 0.285 µM)
- MIC50 [11]: 0.03 µg/mL (≈ 0.0171 µM)
- MIC90 [11]: 0.12 µg/mL (≈ 0.0684 µM)
- MIC50 [12]: 0.25 µg/mL (≈ 0.142 µM)
- MIC90 [12]: 0.5 µg/mL (≈ 0.285 µM)
- MIC50 [13]: 0.015 µg/mL (≈ 0.00854 µM)
- MIC90 [13]: 0.015 µg/mL (≈ 0.00854 µM)
- MIC50 [14]: 0.25 µg/mL (≈ 0.142 µM)
- MIC90 [14]: 0.5 µg/mL (≈ 0.285 µM)
- MIC50 [15]: 0.25 µg/mL (≈ 0.142 µM)
- MIC90 [15]: 0.5 µg/mL (≈ 0.285 µM)
- MIC50 [16]: 0.03 µg/mL (≈ 0.0171 µM)
- MIC90 [16]: 0.06 µg/mL (≈ 0.0342 µM)
- MIC50 [17]: 0.25 µg/mL (≈ 0.142 µM)
- MIC90 [17]: 0.5 µg/mL (≈ 0.285 µM)
- MIC50 [18]: 0.03 µg/mL (≈ 0.0171 µM)
- MIC90 [18]: 0.12 µg/mL (≈ 0.0684 µM)
- MIC [19]: 0.5 µg/mL (≈ 0.285 µM)
- MIC50 [20]: 0.25 µg/mL (≈ 0.142 µM)
- MIC90 [20]: 0.5 µg/mL (≈ 0.285 µM)
- MIC50 [21]: 0.25 µg/mL (≈ 0.142 µM)
- MIC90 [21]: 0.5 µg/mL (≈ 0.285 µM)
- MIC50 [22]: 0.06 µg/mL (≈ 0.0342 µM)
- MIC90 [22]: 0.06 µg/mL (≈ 0.0342 µM)
- MIC [23]: 1 µg/mL (≈ 0.57 µM)
- MIC50 [24]: 0.25 µg/mL (≈ 0.142 µM)
- MIC90 [24]: 0.5 µg/mL (≈ 0.285 µM)
- MIC50 [25]: 0.25 µg/mL (≈ 0.142 µM)
- MIC90 [25]: 0.5 µg/mL (≈ 0.285 µM)
- MIC50 [26]: 0.25 µg/mL (≈ 0.142 µM)
- MIC90 [26]: 0.25 µg/mL (≈ 0.142 µM)
- MIC50 [27]: 0.25 µg/mL (≈ 0.142 µM)
- MIC90 [27]: 0.5 µg/mL (≈ 0.285 µM)
- MIC50 [28]: 0.015 µg/mL (≈ 0.00854 µM)
- MIC90 [28]: 0.015 µg/mL (≈ 0.00854 µM)
- MIC [29]: 0.03 µg/mL (≈ 0.0171 µM)
- MIC50 [29]: 0.03 µg/mL (≈ 0.0171 µM)
- MIC90 [29]: 0.06 µg/mL (≈ 0.0342 µM)
- MIC [30]: 0.03 µg/mL (≈ 0.0171 µM)
- MIC50 [30]: 0.03 µg/mL (≈ 0.0171 µM)
- MIC90 [30]: 0.06 µg/mL (≈ 0.0342 µM)
- MIC50 [31]: 0.25 µg/mL (≈ 0.142 µM)
- MIC90 [31]: 0.5 µg/mL (≈ 0.285 µM)
- MIC50 [32]: 0.5 µg/mL (≈ 0.285 µM)
- MIC90 [32]: 1 µg/mL (≈ 0.57 µM)
- MIC50 [33]: 0.25 µg/mL (≈ 0.142 µM)
- MIC90 [33]: 0.5 µg/mL (≈ 0.285 µM)
- MIC50 [34]: 0.25 µg/mL (≈ 0.142 µM)
- MIC90 [34]: 0.5 µg/mL (≈ 0.285 µM)
- MIC50 [35]: 0.25 µg/mL (≈ 0.142 µM)
- MIC90 [35]: 0.5 µg/mL (≈ 0.285 µM)
- MIC50 [36]: 0.25 µg/mL (≈ 0.142 µM)
- MIC90 [36]: 2 µg/mL (≈ 1.14 µM)
- MIC [37]: 1 µg/mL (≈ 0.57 µM)
- MIC50 [38]: 0.25 µg/mL (≈ 0.142 µM)
- MIC90 [38]: 0.5 µg/mL (≈ 0.285 µM)
